What was measured:
[1] = tested on: Acinetobacter baumannii; assay: Antibacterial activity against Acinetobacter baumannii ATCC 19606 assessed as inhibition of cell growth by broth-microdilution method; type: functional
Method in brief: (§1)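 Strains were held at −80 °C and subcultured twice on tryptic soy agar for 24–48 h at 30 °C. MIC was read by CLSI broth microdilution in Mueller–Hinton II broth, with and without the efflux-pump inhibitor PAβN (20 µg mL⁻¹). Both sets contained 1 mM MgSO₄. A ≥4-fold MIC drop with PAβN was taken as significant.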

[2] = tested on: Proteus mirabilis; assay: Antibacterial activity against Proteus mirabilis ATCC 12453 assessed as inhibition of cell growth by broth-microdilution method; type: functional; method in brief: as §1
[3] = tested on: Escherichia coli; assay: Antibacterial activity against Escherichia coli ATCC 25922 assessed as inhibition of cell growth by broth-microdilution method; type: functional; method in brief: as §1
[4] = tested on: Stenotrophomonas maltophilia; assay: Antibacterial activity against Stenotrophomonas maltophilia ATCC 13637 assessed as inhibition of cell growth by broth-microdilution method; type: functional; method in brief: as §1
[5] = tested on: Bacillus subtilis; assay: Antibacterial activity against Bacillus subtilis ATCC 6633 assessed as diameter of inhibition zone by CLSI based disc-diffusion method; type: functional
Method in brief: (§2)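 Strains were stored at −80 °C, then subcultured twice on tryptic soy agar for 24–48 h at 30 °C before the disc-diffusion test. The result was recorded as the inhibition-zone diameter.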

[6] = Selectivity ratio of IC50 for cytotoxicity against human MRC5 cells assessed as inhibition of cell growth to MIC for antibacterial activity against methicillin-resistant Staphylococcus aureus NMI 2541 K assessed as inhibition of microbial growth by broth-microdilution method; type: toxicity, cell-based
[7] = Selectivity ratio of IC50 for cytotoxicity against human MRC5 cells assessed as inhibition of cell growth to MIC for antibacterial activity against methicillin-resistant Staphylococcus aureus NMI 1576 K assessed as inhibition of microbial growth by broth-microdilution method; type: toxicity, cell-based
[8] = tested on: Klebsiella pneumoniae; assay: Antibacterial activity against Klebsiella pneumoniae ATCC 13883 assessed as inhibition of cell growth by broth-microdilution method; type: functional; method in brief: as §1
[9] = tested on: Pseudomonas aeruginosa; assay: Antibacterial activity against Pseudomonas aeruginosa ATCC […] assessed as inhibition of cell growth by broth-microdilution method; type: functional; method in brief: as §1
[10] = Selectivity ratio of IC50 for cytotoxicity against human MRC5 cells assessed as inhibition of cell growth to MIC for antibacterial activity against methicillin-resistant Staphylococcus aureus ATCC 43300 assessed as inhibition of microbial growth; type: toxicity, cell-based
[11] = Selectivity ratio of IC50 for cytotoxicity against human MRC5 cells assessed as inhibition of cell growth to MIC for antibacterial activity against methicillin-resistant Staphylococcus aureus NMI 664 K assessed as inhibition of microbial growth by broth-microdilution method; type: toxicity, cell-based
[12] = Selectivity ratio of IC50 for cytotoxicity against human MRC5 cells assessed as inhibition of cell growth to MIC for antibacterial activity against methicillin-resistant Staphylococcus aureus NMI 1712 K assessed as inhibition of microbial growth by broth-microdilution method; type: toxicity, cell-based
[13] = tested on: Serratia marcescens; assay: Antibacterial activity against Serratia marcescens ATCC 13880 assessed as inhibition of cell growth by broth-microdilution method; type: functional; method in brief: as §1
[14] = tested on: Burkholderia cepacia; assay: Antibacterial activity against Burkholderia cepacia ATCC 25416 assessed as inhibition of cell growth by broth-microdilution method; type: functional
[15] = tested on: Staphylococcus aureus; assay: Antibacterial activity against methicillin-resistant Staphylococcus aureus ATCC 43300 assessed as diameter of inhibition zone by CLSI based disc-diffusion method; type: functional
Method in brief: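 Disc-diffusion on standard strain subcultured twice on tryptic soy agar (24–48 h, 30 °C) after storage at −80 °C; inhibition zone diameter read; linezolid disc (0.03 mg) as reference.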

[16] = tested on: Stenotrophomonas maltophilia; assay: Antibacterial activity against Stenotrophomonas maltophilia ATCC 12714 assessed as inhibition of cell growth by broth-microdilution method; type: functional; method in brief: as §1
[17] = tested on: Enterobacter cloacae; assay: Antibacterial activity against Enterobacter cloacae DSM 6234 assessed as inhibition of cell growth by broth-microdilution method; type: functional; method in brief: as §1
[18] = Selectivity ratio of IC50 for cytotoxicity against human MRC5 cells assessed as inhibition of cell growth to MIC for antibacterial activity against methicillin-resistant Staphylococcus aureus NMI 1991 K assessed as inhibition of microbial growth by broth-microdilution method; type: toxicity, cell-based
[19] = tested on: Enterococcus faecium; assay: Antibacterial activity against Enterococcus faecium ATCC 6057 assessed as inhibition of microbial growth by broth-microdilution method; type: functional
Method in brief: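 Stocks were kept at −80 °C and subcultured twice on tryptic soy agar (24–48 h, 30 °C). MIC came from CLSI broth microdilution in Mueller–Hinton II broth, using agents dissolved in DMSO. The top tested concentration was lowered to 200, 100 or 50 µg mL⁻¹ for agents that precipitated in the medium above those levels.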

[20] = tested on: Enterococcus faecium; assay: Antibacterial activity against Enterococcus faecium ATCC 6057 assessed as diameter of inhibition zone by CLSI based disc-diffusion method; type: functional; method in brief: as §2
[21] = tested on: Enterococcus faecalis; assay: Antibacterial activity against Enterococcus faecalis ATCC 29212 assessed as diameter of inhibition zone by CLSI based disc-diffusion method; type: functional; method in brief: as §2
[22] = tested on: Staphylococcus epidermidis; assay: Antibacterial activity against Staphylococcus epidermidis ATCC 12228 assessed as diameter of inhibition zone by CLSI based disc-diffusion method; type: functional; method in brief: as §2
[23] = tested on: Staphylococcus aureus; assay: Bactericidal activity against methicillin-resistant Staphylococcus aureus NMI 2541 K assessed as inhibition of microbial growth by CLSI based microdilution method; type: functional
[24] = tested on: Staphylococcus aureus; assay: Bactericidal activity against methicillin-resistant Staphylococcus aureus NMI 1712 K assessed as inhibition of microbial growth by CLSI based microdilution method; type: functional

`C[Si]1(C)OB(O)c2cc(F)c(SC3CC(=O)NC3=O)c(F)c21` (stereo not drawn) gave an MIC [1] of over 25 µg/mL, an MIC [2] of over 25 µg/mL and an MIC [3] of over 25 µg/mL. The MIC [4] was over 25 µg/mL, the “diameter of the inhibition zone (DIZ)” value [5] was 27 mm and the selectivity ratio [6] was 13.4. The selectivity ratio [7] was 26.8, the MIC [8] was over 25 µg/mL and the MIC [9] was over 25 µg/mL. For the same compound, the selectivity ratio [10] was 13.4, the selectivity ratio [11] was 13.4 and the selectivity ratio [12] was 13.4. The MIC [13] was over 25 µg/mL, the MIC [14] was over 25 µg/mL and the “diameter of the inhibition zone (DIZ)” value [15] was 23 mm. For the same compound, the MIC [16] was over 25 µg/mL, the MIC [17] was over 25 µg/mL and the selectivity ratio [18] was 13.4.

In the case of `CC(=O)CCSc1c(F)cc2c(c1F)[Si](C)(C)OB2O`, the MIC [19] is reported as 12.5 µg/mL, the “diameter of the inhibition zone (DIZ)” value [20] is reported as 21 mm and the diameter of the inhibition zone (DIZ) [21] is reported as 19 mm. For the same compound, the “diameter of the inhibition zone (DIZ)” value [15] was 19 mm.

In the case of `CCOP(=O)(OCC)Sc1c(F)cc2c(c1F)[Si](C)(C)OB2O`, the “diameter of the inhibition zone (DIZ)” value [20] is reported as 11 mm, the “diameter of the inhibition zone (DIZ)” value [5] is reported as 24 mm and the “diameter of the inhibition zone (DIZ)” value [22] is reported as 20 mm. The “diameter of the inhibition zone (DIZ)” value [21] was 11 mm, the selectivity ratio [6] was over 32 and the MBC [23] was over 12.5 µg/mL. It also gave a selectivity ratio [7] of over 32, a selectivity ratio [10] of over 32 and a selectivity ratio [11] of over 32. The selectivity ratio [12] was over 32, the “diameter of the inhibition zone (DIZ)” value [15] was 27 mm and the selectivity ratio [18] was over 32.

For `C[Si]1(C)OB(O)c2cc(F)c(SCCC#N)c(F)c21`, the MBC [24] was 12.5 µg/mL, the “diameter of the inhibition zone (DIZ)” value [5] was 23 mm and the selectivity ratio [6] was 11.2. It also gave a selectivity ratio [7] of 11.2, a selectivity ratio [10] of 11.2 and a selectivity ratio [11] of 11.2. The selectivity ratio [12] was 11.2, the “diameter of the inhibition zone (DIZ)” value [15] was 19 mm and the selectivity ratio [18] was 11.2.

— ChEMBL document CHEMBL5532704, “Exploiting thiol-functionalized benzosiloxaboroles for achieving diverse substitution patterns - synthesis, characterization and biological evaluation of promising antibacterial agents” (RSC Med Chem, 2024)
